What was measured:
Type in all cases: ADME, organism-based
Conditions in all cases: in vivo
Heart [1] = assay: Biodistribution in male Sprague-Dawley rat heart at 5 mg/kg, po administered as single dose measured after 8 hrs; parameters: dose 5 mg/kg, dosed compound name [14C]-apixaban, route oral
How it was run: (§1)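 [14C]apixaban (1.0 mg/mL, 20 μCi/mL) in 0.5% Tween 80 in Labrafil, given by oral gavage at 100 μCi/kg to male rats (225-252 g) fasted overnight through 4 h post-dose. One rat per time point. Carcasses frozen in hexane/dry ice and cut into 40 µm sagittal sections. QWBA read on phosphor plates against [14C]glucose standards, reported as µg eq/g. LLOQ 0.037 µg eq/g.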

Liver = assay: Biodistribution in male Sprague-Dawley rat liver at 5 mg/kg, po administered as single dose measured after 8 hrs; parameters: dose 5 mg/kg, dosed compound name [14C]-apixaban, route oral; how it was run: as §1
Adrenal gland = assay: Biodistribution in male Sprague-Dawley rat adrenal gland at 5 mg/kg, po administered as single dose measured after 24 hrs; parameters: dose 5 mg/kg, dosed compound name [14C]-apixaban, route oral
How it was run: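 Fasted male SD rats (225-252 g) each received one oral gavage dose of [14C]apixaban, 5 mg/kg (100 μCi/kg), in 0.5% Tween 80/Labrafil vehicle. One rat was killed per time point, from 0.5 to 168 h. Frozen carcasses were cut into 40 µm sagittal whole-body sections and read by QWBA phosphor imaging against [14C]glucose calibrants. Results are in µg apixaban eq/g; BLQ <0.037 µg eq/g.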

Thymus [2] = assay: Biodistribution in female Sprague-Dawley rat thymus at 5 mg/kg, po administered as single dose measured after 24 hrs; parameters: dose 5 mg/kg, dosed compound name [14C]-apixaban, route oral
How it was run: (§2)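 Quantitative whole-body autoradiography was run after a single 5 mg/kg (100 μCi/kg) oral gavage to fasted female or pregnant SD rats, one rat per time point. Carcasses were frozen in hexane/dry ice, and 40 µm sagittal sections were dried at −20°C for at least 48 h. Sections were exposed to a phosphor plate alongside [14C]glucose standards (0.001–6.5 µCi/g). Results are µg eq/g, with LLOQ 0.037 µg eq/g.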

Spleen [3] = assay: Biodistribution in female Sprague-Dawley rat spleen at 5 mg/kg, po administered as single dose measured after 24 hrs; parameters: dose 5 mg/kg, dosed compound name [14C]-apixaban, route oral; how it was run: as §2
Brain [4] = assay: Biodistribution in female Sprague-Dawley rat brain at 5 mg/kg, po administered as single dose measured after 24 hrs; parameters: dose 5 mg/kg, dosed compound name [14C]-apixaban, route oral
How it was run: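 [14C]Apixaban (1.0 mg/mL, 20 μCi/mL in 0.5% Tween 80 in Labrafil) given as a single oral gavage of 5 mg/kg (100 μCi/kg) to fasted female SD rats, one rat per time point. Carcasses were frozen in hexane/dry ice and cut into 40 µm sagittal sections for QWBA against [14C]glucose standards. Brain radioactivity is reported as µg eq/g, with LLOQ 0.037 µg eq/g.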

Blood [5] = assay: Biodistribution in female Sprague-Dawley rat blood at 5 mg/kg, po administered as single dose measured after 24 hrs; parameters: dose 5 mg/kg, dosed compound name [14C]-apixaban, route oral; how it was run: as §2
Rattus norvegicus [6] = assay: Biodistribution in female Sprague-Dawley rat bone marrow at 5 mg/kg, po administered as single dose measured after 8 hrs; parameters: dose 5 mg/kg, dosed compound name [14C]-apixaban, route oral
How it was run: (§3)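 [14C]apixaban (20 μCi/mL in dosing solution) in 0.5% Tween 80 in Labrafil given by oral gavage to fasted female rats, 206-213 g, at 100 μCi/kg. One rat per time point was euthanized and snap-frozen. Sagittal 40 µm whole-body sections were read by QWBA phosphor imaging against [14C]glucose standards. Results are in µg eq apixaban/g, with LLOQ 0.037 μg eq/g.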

Rattus norvegicus [7] = assay: Biodistribution in female Sprague-Dawley rat pituitary gland at 5 mg/kg, po administered as single dose measured after 4 hrs; parameters: dose 5 mg/kg, dosed compound name [14C]-apixaban, route oral; how it was run: as §3
Pancreas = assay: Biodistribution in female Sprague-Dawley rat pancreas at 5 mg/kg, po administered as single dose measured after 4 hrs; parameters: dose 5 mg/kg, dosed compound name [14C]-apixaban, route oral
How it was run: (§4)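 [¹⁴C]Apixaban given by oral gavage at 5 mg/kg (100 μCi/kg) in 0.5% Tween 80 in Labrafil (1.0 mg/mL dosing solution) to rats fasted overnight through 4 h post-dose. One rat per time point; carcass frozen in hexane/dry ice. Quantitative whole-body autoradiography used 40 µm sagittal sections and a phosphor imaging plate calibrated with [¹⁴C]glucose standards (0.001–6.5 μCi/g). Read-out in µg eq apixaban/g; LLOQ 0.037 μg eq/g.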

Muscle tissue = assay: Biodistribution in female Sprague-Dawley rat muscle at 5 mg/kg, po administered as single dose measured after 4 hrs; parameters: dose 5 mg/kg, dosed compound name [14C]-apixaban, route oral; how it was run: as §4
Rattus norvegicus [8] = assay: Biodistribution in female Sprague-Dawley rat pituitary gland at 5 mg/kg, po administered as single dose measured after 0.5 hrs; parameters: dose 5 mg/kg, dosed compound name [14C]-apixaban, route oral; how it was run: as §3
Harderian gland [9] = assay: Biodistribution in male Sprague-Dawley rat harderian gland at 5 mg/kg, po administered as single dose measured after 1 hr; parameters: dose 5 mg/kg, dosed compound name [14C]-apixaban, route oral; how it was run: as §4
Heart [10] = assay: Biodistribution in male Sprague-Dawley rat heart at 5 mg/kg, po administered as single dose measured after 1 hr; parameters: dose 5 mg/kg, dosed compound name [14C]-apixaban, route oral; how it was run: as §4
Rattus norvegicus [11] = assay: Biodistribution in male Sprague-Dawley rat pituitary gland at 5 mg/kg, po administered as single dose measured after 1 hr; parameters: dose 5 mg/kg, dosed compound name [14C]-apixaban, route oral
Spleen [12] = assay: Biodistribution in male Sprague-Dawley rat spleen at 5 mg/kg, po administered as single dose measured after 1 hr; parameters: dose 5 mg/kg, dosed compound name [14C]-apixaban, route oral; how it was run: as §1
Brain [13] = assay: Biodistribution in male Sprague-Dawley rat brain at 5 mg/kg, po administered as single dose measured after 4 hrs; parameters: dose 5 mg/kg, dosed compound name [14C]-apixaban, route oral
Rattus norvegicus [14] = assay: Biodistribution in pregnant Sprague-Dawley rat kidney cortex at 5 mg/kg, po administered as single dose measured after 8 hrs; parameters: dose 5 mg/kg, dosed compound name [14C]-apixaban, route oral
Harderian gland [15] = assay: Biodistribution in pregnant Sprague-Dawley rat harderian gland at 5 mg/kg, po administered as single dose measured after 24 hrs; parameters: dose 5 mg/kg, dosed compound name [14C]-apixaban, route oral
How it was run: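 Fasted pregnant SD rats (n=6, 270-319 g) each received one oral gavage dose of [14C]apixaban, 5 mg/kg (100 μCi/kg), in 0.5% Tween 80/Labrafil. One rat was killed at each of 0.5, 1, 4, 8, 24 and 48 h. Carcasses were frozen in hexane/dry ice, cut into 40 µm sagittal sections, exposed to phosphor plates and quantified against [14C]glucose standards as µg eq/g. LLOQ was 0.037 µg eq/g.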

Heart [16] = assay: Biodistribution in female Sprague-Dawley rat heart at 5 mg/kg, po administered as single dose measured after 0.5 hrs; parameters: dose 5 mg/kg, dosed compound name [14C]-apixaban, route oral; how it was run: as §4
Blood [17] = assay: AUC (0 to infinity) in male Sprague-Dawley rat blood at 5 mg/kg, po administered as single dose; parameters: time infinity, dose 5 mg/kg, dosed compound name [14C]-apixaban, route oral
Rattus norvegicus [18] = assay: Biodistribution in fetal kidney of pregnant Sprague-Dawley rat at 5 mg/kg, po administered as single dose measured after 48 hrs; parameters: dose 5 mg/kg, dosed compound name [14C]-apixaban, route oral; how it was run: as §2
Rattus norvegicus [19] = assay: Biodistribution in fetal kidney of pregnant Sprague-Dawley rat at 5 mg/kg, po administered as single dose measured after 4 hrs; parameters: dose 5 mg/kg, dosed compound name [14C]-apixaban, route oral
How it was run: (§5)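 Pregnant rats, 270-319 g and fasted overnight, received [14C]apixaban by oral gavage at 100 μCi/kg in 0.5% Tween 80/Labrafil. One dam per time point was euthanized and frozen in hexane/dry ice. Fetal tissue radioactivity was measured by QWBA on 40 µm sagittal sections calibrated with [14C]glucose standards. Values are in µg eq/g, with LLOQ 0.037 μg eq/g.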

Thymus [20] = assay: Biodistribution in pregnant Sprague-Dawley rat thymus at 5 mg/kg, po administered as single dose measured after 0.5 hrs; parameters: dose 5 mg/kg, dosed compound name [14C]-apixaban, route oral
Rattus norvegicus [21] = assay: Biodistribution in pregnant Sprague-Dawley rat bone marrow at 5 mg/kg, po administered as single dose measured after 1 hr; parameters: dose 5 mg/kg, dosed compound name [14C]-apixaban, route oral
Rattus norvegicus [22] = assay: Biodistribution in fetal blood of pregnant Sprague-Dawley rat at 5 mg/kg, po administered as single dose measured after 1 hr; parameters: dose 5 mg/kg, dosed compound name [14C]-apixaban, route oral; how it was run: as §5

COc1ccc(-n2nc(C(N)=O)c3c2C(=O)N(c2ccc(N4CCCC[14C]4=O)cc2)CC3)cc1
Radiolabel recovery (Heart [1]): 0.08 ugequiv/g | Radiolabel recovery (Liver): 0.39 ugequiv/g | Radiolabel recovery (Adrenal gland): Not sampled as not visualised in autoradiograph | Radiolabel recovery (Thymus [2]): Not detected assumed BLQ | Radiolabel recovery (Spleen [3]): Not detected assumed BLQ | Radiolabel recovery (Brain [4]): < 0.037 ugequiv/g | Radiolabel recovery (Blood [5]): Not detected assumed BLQ | Radiolabel recovery (Rattus norvegicus [6]): 0.15 ugequiv/g | Radiolabel recovery (Rattus norvegicus [7]): 0.48 ugequiv/g | Radiolabel recovery (Pancreas): 0.55 ugequiv/g | Radiolabel recovery (Muscle tissue): 0.29 ugequiv/g | Radiolabel recovery (Rattus norvegicus [8]): 0.43 ugequiv/g | Radiolabel recovery (Harderian gland [9]): 0.69 ugequiv/g | Radiolabel recovery (Heart [10]): 0.7 ugequiv/g | Radiolabel recovery (Rattus norvegicus [11]): 0.59 ugequiv/g | Radiolabel recovery (Spleen [12]): 0.32 ugequiv/g | Radiolabel recovery (Brain [13]): < 0.037 ugequiv/g | Radiolabel recovery (Rattus norvegicus [14]): 0.21 ugequiv/g | Radiolabel recovery (Harderian gland [15]): Not detected assumed BLQ | Radiolabel recovery (Heart [16]): 0.37 ugequiv/g | AUC (Blood [17]): 4300 ngequiv.hr/g | Radiolabel recovery (Rattus norvegicus [18]): Not sampled as not visualised in autoradiograph | Radiolabel recovery (Rattus norvegicus [19]): 0.46 ugequiv/g | Radiolabel recovery (Thymus [20]): 0.38 ugequiv/g | Radiolabel recovery (Rattus norvegicus [21]): 0.33 ugequiv/g | Radiolabel recovery (Rattus norvegicus [22]): 0.31 ugequiv/g
